Test results as given in ChEMBL document CHEMBL3856193, “Combretastatin A-4 analogues with benzoxazolone scaffold: Synthesis, structure and biological activity” (Eur J Med Chem, 2016).
pIC50: −log10 of the molar value. Calls of active or inactive are those of the source. The calls are words filed in the database; no cut-off is given here.

What was measured:
[1] = Growth inhibition of human HepG2 cells measured after 72 hrs by MTT assay; assay type: functional, cell-based; conditions: HepG2, 72 h
Summary of the method: (§1)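 Cells seeded at 1 x 10^4/100 µL, treated 24 h later with drug diluted from 2 mmol/L DMSO stock (0.01% DMSO final), 72 h incubation. MTT added for 3 h at 37°C, formazan dissolved in 0.1 N HCl/isopropanol, OD read at 550/630 nm. Eight replicates per concentration, mean ± SD. IC50 from curve fitting. Cells kept at 37°C in humidified CO2.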

[2] = Growth inhibition of human K562 cells measured after 72 hrs by MTT assay; assay type: functional, cell-based; conditions: K562, 72 h; summary of the method: as §1
[3] = Growth inhibition of human EAhy926 cells measured after 72 hrs by MTT assay; assay type: functional, cell-based; conditions: EA.hy 926, 72 h; summary of the method: as §1
EA.hy 926 [4] = assay: Antiangiogenic activity against human EAhy926 assessed as inhibition of capillary tube formation at 0.28 uM after 72 hrs by matrigel assay; assay type: functional
Summary of the method: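 EA.hy 926 cells (4 x 10^4) plated onto Matrigel pre-set 30 min at 37°C in complete DMEM; after 24 h medium replaced by EBM2 alone (control) or EBM2 with 0.28 µM or 0.11 µM drug. Capillary tube formation followed by inverted microscopy up to 72 h.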

HepG2 [5] = assay: Cytostatic activity against human HepG2 cells up to 25 uM measured after 72 hrs by MTT assay; assay type: functional, cell-based; summary of the method: as §1
HepG2 [6] = assay: Induction of apoptosis in human HepG2 cells assessed as necrotic cells at 0.19 to 0.28 uM measured after 48 hrs by Annexin V-FITC/propidium iodide staining-based flow cytometric analysis relative to control; assay type: functional
HepG2 [7] = assay: Inhibition of beta-tubulin polymerization in human HepG2 cells assessed as mitotic slippage at 185 to 190 nM measured after 24 hrs by DAPI staining based immunofluorescence analysis; assay type: cell-based
Summary of the method: (§2)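 HepG2 cells grown on coverslips were treated 24 h with 185 nM drug, with 0.01% DMSO vehicle as control. Cells fixed in 3.7% buffered paraformaldehyde and immunostained for β-tubulin (AlexaFluor-488 secondary, 40 min). F-actin labelled with phalloidin, DNA with DAPI mounting medium. Imaged by fluorescence microscopy.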

EA.hy 926 [8] = assay: Induction of apoptosis in human EAhy926 cells assessed as increase in apoptotic cells at growth inhibitory IC50 measured after 48 hrs by Annexin V-FITC/propidium iodide staining-based flow cytometric analysis relative to control; assay type: functional, cell-based
[9] = Antiproliferative activity against CA-4-resistant human MDA-MB-231 cells measured after 72 hrs by MTT assay; assay type: functional, cell-based; conditions: MDA-MB-231, 72 h; summary of the method: as §1
[10] = Cell cycle arrest in human HepG2 cells assessed as decrease in G0/G1 phase at growth inhibitory IC50 measured after 24 hrs by propidium iodide-staining based FACS analysis; assay type: functional
[11] = Cell cycle arrest in human HepG2 cells assessed as decrease in accumulation of G2/M phase at growth inhibitory IC50 measured after 72 hrs by propidium iodide-staining based FACS analysis; assay type: functional
[12] = Antiproliferative activity against CA-4-resistant human HT-29 cells measured after 72 hrs by MTT assay; assay type: functional, cell-based; conditions: HT-29, 72 h
Summary of the method: (§3)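 Cells seeded at 1 × 10^4 per well and left 24 h, then exposed to graded compound concentrations (stock 2 mmol/L in DMSO, final DMSO 0.01% in medium) for 72 h at 37 °C in humidified CO2. MTT (5 mg/mL) added for 3 h; formazan dissolved in 0.1 N HCl/isopropanol and read at 550/630 nm. Eight replicate wells per concentration; IC50 from curve fitting.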

Sus scrofa [13] = species: Sus scrofa; assay: Inhibition of porcine brain tubulin polymerization at 10 uM measured every 1 min for 40 mins in presence of GTP
EA.hy 926 [14] = assay: Cytostatic activity against human EAhy926 cells up to 25 uM measured after 72 hrs by MTT assay; assay type: functional, cell-based; summary of the method: as §1
K562 = assay: Cytostatic activity against human K562 cells up to 25 uM measured after 72 hrs by MTT assay; assay type: functional, cell-based; summary of the method: as §1
HT-29 = assay: Potency index, ratio of IC50 for combretastatin A-4 to IC50 for test compound against human HT-29 cells; assay type: functional
EA.hy 926 [15] = assay: Induction of apoptosis in human EAhy926 cells assessed as necrotic cells at 0.19 to 0.28 uM measured after 48 hrs by Annexin V-FITC/propidium iodide staining-based flow cytometric analysis relative to control; assay type: functional
A549 = assay: Potency index, ratio of combretastatin A-4 IC50 to compound IC50 for human A549 cells; assay type: functional
HepG2 [16] = assay: Inhibition of beta-tubulin polymerization in human HepG2 cells assessed as multi-polar spindle formation at 185 to 190 nM measured after 24 hrs by DAPI staining based immunofluorescence analysis; assay type: cell-based; summary of the method: as §2
HepG2 [17] = assay: Induction of micronuclei formation in human HepG2 cells at 185 to 190 nM measured after 24 hrs by DAPI staining based immunofluorescence analysis; assay type: functional, cell-based; summary of the method: as §2
[18] = Cytostatic activity against human MCF10A cells assessed as cell survival up to 25 uM measured after 72 hrs by MTT assay relative to control; assay type: ADME, cell-based, MCF-10A; conditions: read-out: Survival
[19] = Antiproliferative activity against mouse Colon 26 cells measured after 72 hrs by MTT assay; assay type: functional, cell-based; conditions: Colon 26, 72 h; summary of the method: as §3
HepG2 [20] = assay: Inhibition of beta-tubulin polymerization in human HepG2 cells assessed as induction of mitotic ploidity at 185 to 190 nM measured after 24 hrs by DAPI staining based immunofluorescence analysis; assay type: cell-based; summary of the method: as §2
[21] = Cytotoxicity against human NHEK measured after 72 hrs by MTT assay; assay type: toxicity; summary of the method: as §1
HepG2 [22] = assay: Inhibition of beta-tubulin polymerization in human HepG2 cells assessed as DNA fragmentation at 185 to 190 nM measured after 24 hrs by DAPI staining based immunofluorescence analysis; assay type: cell-based; summary of the method: as §2
Sus scrofa [23] = species: Sus scrofa; assay: Induction of porcine brain tubulin polymerization assessed as time required to reach maxium effect at 10 uM measured every 1 min for 40 mins in presence of GTP
Colon 26 = assay: Potency index, ratio of combretastatin A-4 IC50 to compound IC50 for mouse Colon 26 cells; assay type: functional
HepG2 [24] = assay: Induction of apoptosis in human HepG2 cells assessed as increase in apoptotic cells at growth inhibitory IC50 measured after 48 hrs by Annexin V-FITC/propidium iodide staining-based flow cytometric analysis relative to control; assay type: functional, cell-based
[25] = Cell cycle arrest in human HepG2 cells assessed as accumulation of cells with 4N DNA content at growth inhibitory IC50 measured after 24 hrs by propidium iodide-staining based FACS analysis relative to control; assay type: functional; set-up: scale not given: the % may be the effect or the level left
[26] = Cell cycle arrest in human HepG2 cells assessed as accumulation of hypoploid sub-G1 cells at growth inhibitory IC50 measured after 72 hrs by propidium iodide-staining based FACS analysis; assay type: functional
[27] = Cell cycle arrest in human HepG2 cells assessed as accumulation in G2/M phase at growth inhibitory IC50 measured after 8 hrs by propidium iodide-staining based FACS analysis (reference value: 28%); assay type: functional; set-up: scale not given: the % may be the effect or the level left
[28] = Cell cycle arrest in human HepG2 cells assessed as increase in G2/M phase accumulation at growth inhibitory IC50 after 8 hrs by propidium iodide-staining based FACS analysis relative to combretastatin A-4; assay type: functional; set-up: scale not given: the % may be the effect or the level left
[29] = Cell cycle arrest in human HepG2 cells assessed as >4N DNA content at growth inhibitory IC50 measured after 24 hrs by propidium iodide-staining based FACS analysis relative to control; assay type: functional; set-up: scale not given: the % may be the effect or the level left
[30] = Cell cycle arrest in human HepG2 cells assessed as decrease in S phase at growth inhibitory IC50 measured after 24 hrs by propidium iodide-staining based FACS analysis; assay type: functional
[31] = Antiproliferative activity against human MCF7 cells measured after 72 hrs by MTT assay; assay type: functional, cell-based; conditions: MCF7, 72 h; summary of the method: as §1
HepG2 [32] = assay: Inhibition of beta-tubulin polymerization in human HepG2 cells assessed as formation of pseudo G1 phase multinucleated cells at 185 to 190 nM measured after 24 hrs by DAPI staining based immunofluorescence analysis; assay type: cell-based; summary of the method: as §2
[33] = Antiproliferative activity against human HaCaT cells measured after 72 hrs by MTT assay; assay type: functional, cell-based; summary of the method: as §3
Sus scrofa [34] = species: Sus scrofa; assay: Inhibition of porcine brain tubulin polymerization measured every 1 min for 40 mins in presence of GTP
Sus scrofa [35] = species: Sus scrofa; assay: Inhibition of porcine brain tubulin polymerization at 50 uM measured every 1 min for 40 mins in presence of GTP
[36] = Antiproliferative activity against CA-4-resistant human A549 cells measured after 72 hrs by MTT assay; assay type: functional, cell-based; conditions: A549, 72 h; summary of the method: as §3

COc1cc(/C=C\c2cccc3oc(=O)n(C)c23)cc(OC)c1
pIC50 [1]: 4.74
pIC50 [2]: 4.95
pIC50 [3]: 4.53

COc1ccc(/C=C\c2cccc3c2oc(=O)n3C)cc1OC
pIC50 [1]: 4.52
pIC50 [2]: < 4.30
pIC50 [3]: < 4.30

COc1ccc(/C=C\c2ccc3oc(=O)n(C)c3c2)cc1
pIC50 [1]: 4.32
pIC50 [2]: 4.62
pIC50 [3]: 4.82

COc1cc(/C=C\c2ccc3c(c2)oc(=O)n3C)cc(OC)c1OC
inhibition (EA.hy 926 [4]): Active
Activity (HepG2 [5]): Active
Activity (HepG2 [6]): 20%
inhibition (HepG2 [7]): Active
Activity (EA.hy 926 [8]): Active
pIC50 [9]: 6.77
Activity [10]: Active
Activity [11]: Active
pIC50 [12]: 6.60
inhibition (Sus scrofa [13]): 40%
Activity (EA.hy 926 [14]): Active
Activity (K562): Active
Ratio IC50 (HT-29): >10
pIC50 [1]: 6.72
Activity (EA.hy 926 [15]): 20%
Ratio IC50 (A549): 50
inhibition (HepG2 [16]): Active
Activity (HepG2 [17]): Active
viability at 72 h [18]: 70%
pIC50 [19]: 7.30
inhibition (HepG2 [20]): Active
Activity [21]: Non-Toxic
pIC50 [2]: 6.14
inhibition (HepG2 [22]): Active
TIME (Sus scrofa [23]): 0.333 h
Ratio IC50 (Colon 26): 9
Activity (HepG2 [24]): Active
Activity [25]: 80%
Activity [26]: Active
Activity [27]: 39%
Activity [28]: 6%
Activity [29]: 9%
Activity [30]: Active
pIC50 [3]: 6.55
pIC50 [31]: 7.15
inhibition (HepG2 [32]): Active
pIC50 [33]: 7.22
inhibition (Sus scrofa [34]): Dose-dependent effect
inhibition (Sus scrofa [35]): Active
pIC50 [36]: 7.22
